Assay results: the RNAGym collection of RNA variant scans (doi:10.1126/science.aae0568)
Fewer inactive variants are shown than the library holds.

B1: tRNA (parent)
chain: GUUCCGUUGGCGUAAUGGUAACGCGUCUCCCUCCUAAGGAGAAGACUGCGGGUUCGAGUCCCGUACGGAACG

Variants of: B1
Assay: yeast fitness relative to wild type (ratio to wild type); higher = fitter; tRNA-Arg(CCU), competitive growth, 37 C, YPD
Summary of the method: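 Variants of the tRNA-Arg(CCU) gene, chemically synthesised with a 3% per-site mutation rate at 69 sites, were placed at the native genomic locus in Saccharomyces cerevisiae. The pooled strains were competed in YPD at 37°C for 24 hours in six parallel replicates. Gene amplicons from the start population and from each end population were read by 100-nucleotide paired-end sequencing. Darwinian fitness relative to wild type came from changes in genotype frequencies; genotypes needed ≥ 100 starting reads, and estimates < 0.5 were set to 0.5.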
With C4A C11U G56C C62G G68C the yeast fitness was no more than 0.5.
C4A C22A C29U A69U gave a yeast fitness of no more than 0.5.
In the case of C4A G6A, the yeast fitness is reported as 0.706.
With C4A G6C the yeast fitness was 0.703.
For C4A C5U A20G U28A A37U C61U A69U, the yeast fitness was no more than 0.5.
Work on C4A G17A A21G C24G G67A A70G yielded a yeast fitness of no more than 0.5.
Variant C4A G17C A20G C31G A37C has a yeast fitness of no more than 0.5.
C4A G18C C24U C29U C34A gave a yeast fitness of 0.592.
C4A G18C C29A C31A C66U gave a yeast fitness of no more than 0.5.
For C4A C34G G68A, the yeast fitness was no more than 0.5.
For C4A C30A G48C, the yeast fitness was no more than 0.5.
Variant C4A C5G U8A C30A C62A has a yeast fitness of no more than 0.5.
Variant C4A C29G A36U A65G C66U has a yeast fitness of no more than 0.5.
C4A C22U C24A C29A A36C G52A U53A gave a yeast fitness of no more than 0.5.
In the case of C4A C29G A57G U59A A69U, the yeast fitness is reported as no more than 0.5.
C4A G23A C33G G63C A65U gave a yeast fitness of no more than 0.5.
With C4A C5A C30A C31U C33A A40U C60G the yeast fitness was no more than 0.5.
C4A G9C C11G showed a yeast fitness of no more than 0.5.
C4A G39A showed a yeast fitness of 0.914.
In the case of C4A G6A C33U U53C, the yeast fitness is reported as no more than 0.5.
Work on C4A G51A A70G yielded a yeast fitness of 0.58.
Work on C4A G9C C11G A45C A57G yielded a yeast fitness of 0.526.
C4A C33G G41C G56C G58A G63C A65U showed a yeast fitness of no more than 0.5.
Variant C4A C24G G41U has a yeast fitness of no more than 0.5.
With C4A C5A C29G G38C A65U the yeast fitness was no more than 0.5.
With C4A G17A G41A C66U the yeast fitness was 0.508.
C4A G10C C11U C27U A45U C60G showed a yeast fitness of no more than 0.5.
C4A G39C G51A gave a yeast fitness of no more than 0.5.
Work on C4A C11U C27G C33A A43C C46A yielded a yeast fitness of no more than 0.5.
C4A C27U U28G C33G A36G C61G gave a yeast fitness of no more than 0.5.
For C4A C49U A69C, the yeast fitness was 0.555.
With C4A G6A U64A the yeast fitness was no more than 0.5.
With C4A G17C C49U C62G the yeast fitness was no more than 0.5.
Variant C4A G38A C55G has a yeast fitness of no more than 0.5.
C4A C24U A65U showed a yeast fitness of no more than 0.5.
In the case of C4A G17C G23C U53A, the yeast fitness is reported as no more than 0.5.
For C4A C31A A45U, the yeast fitness was no more than 0.5.
C4A C29G C31A G67A showed a yeast fitness of no more than 0.5.
C4A C22G C30U A40G A45C gave a yeast fitness of no more than 0.5.
C4A C30U showed a yeast fitness of 0.756.
C4A G67A showed a yeast fitness of 0.781.
Variant C4A C11A has a yeast fitness of 0.6.
C4A C34G A40U U47A G67C showed a yeast fitness of 0.55.
C4A C55A gave a yeast fitness of 0.587.
For C4A C5U U8C U47C U64A, the yeast fitness was no more than 0.5.
With C4A C5U U19A the yeast fitness was 0.532.
C4A C33A C60A G63A U64C gave a yeast fitness of no more than 0.5.
In the case of C4A C34G G38C, the yeast fitness is reported as no more than 0.5.
With C4A G17C C31G A37C the yeast fitness was 0.748.
In the case of C4A C5A G23A, the yeast fitness is reported as no more than 0.5.
C4A C24U C29U U32C U54C gave a yeast fitness of no more than 0.5.
For C4A C5G, the yeast fitness was 0.571.
Variant C4A C33A G39C C49U U54A A70U has a yeast fitness of no more than 0.5.
With C4A C5G G39C the yeast fitness was no more than 0.5.
Work on C4A G68U yielded a yeast fitness of 0.831.
With C4A G68A the yeast fitness was 0.962.
C4A U7A C31U C61G gave a yeast fitness of no more than 0.5.
In the case of C4A G23C G56C U59A A65G, the yeast fitness is reported as no more than 0.5.
In the case of C4A C31A U32A, the yeast fitness is reported as no more than 0.5.
Work on C4A G18A C29U C66A yielded a yeast fitness of no more than 0.5.
With C4A U7A U8G A45C the yeast fitness was no more than 0.5.
For C4A C22U G48C, the yeast fitness was no more than 0.5.
In the case of C4A G52C A57C G63C, the yeast fitness is reported as 0.56.
C4A C30G A40U C49U gave a yeast fitness of no more than 0.5.
C4A C22U showed a yeast fitness of 0.789.
C4A C22G gave a yeast fitness of 0.65.
C4A C29A A70C gave a yeast fitness of no more than 0.5.
With C4A C29G A40U C55A G67C the yeast fitness was no more than 0.5.
C4A C33A A36C G67A showed a yeast fitness of no more than 0.5.
For C4A G17A C22A C31A C33A C49A, the yeast fitness was 0.525.
In the case of C4A C5A C34A A43G, the yeast fitness is reported as no more than 0.5.
Variant C4A G18A G44C C46U C49U G67A A70U has a yeast fitness of no more than 0.5.
With C4A G6A G52C A57C G63C the yeast fitness was 0.537.
C4A C31U gave a yeast fitness of 0.864.
For C4A C22G A69C, the yeast fitness was 0.538.
For C4A C11G U13A A20C C22U A36C, the yeast fitness was 0.705.
C4A C5G C60U C62U gave a yeast fitness of no more than 0.5.
With C4A G17A C30A the yeast fitness was no more than 0.5.
In the case of C4A C11A U13C U28G A43G, the yeast fitness is reported as no more than 0.5.
Variant C4A C5A C60A has a yeast fitness of 0.671.
In the case of C4A U7A A14G G17C A36G C61U, the yeast fitness is reported as no more than 0.5.
In the case of C4A C24U C55A A65C, the yeast fitness is reported as no more than 0.5.
Variant C4A C11A C61U has a yeast fitness of no more than 0.5.
C4A G17C U19C A21U C33G gave a yeast fitness of no more than 0.5.
